Reference: ChEMBL document CHEMBL5356938, “Enhancing allosteric inhibition of dihydrodipicolinate synthase through the design and synthesis of novel dimeric compounds” (RSC Med Chem, 2023)

Key:
[1] = Inhibition of Escherichia coli DHDPS using ASA as substrate assessed as NADPH oxidation to NADP+ preincubated with compound for 12 mins in the presence of NADPH followed by substrate addition by UV/Vis spectrophotometric analysis
Method in brief: (§1)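 Coupled DHDPS–DHDPR assay with final 250 mM HEPES pH 8.0, 0.2 mM NADPH, 1 mM pyruvate, 0.125 mM ASA, 0.0009 mM E. coli DHDPR, 0.00008 mM DHDPS, 0.05% Tween 20 and varied inhibitor. Enzymes, pyruvate, buffer and NADPH were held at 30 °C for 12 min, then ASA was added. NADPH oxidation was followed at 340 nm and 30 °C. Initial rates came from the linear A340 slope, run in triplicate, and were used for IC50.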

[2] = biological target: T1, 4-hydroxy-tetrahydrodipicolinate synthase 1, chloroplastic (Arabidopsis thaliana, UniProt Q9LZX6); test: Inhibition of Arabidopsis thaliana DHDPS1; method in brief: as §1
T1 sequence (Q9LZX6 whole entry): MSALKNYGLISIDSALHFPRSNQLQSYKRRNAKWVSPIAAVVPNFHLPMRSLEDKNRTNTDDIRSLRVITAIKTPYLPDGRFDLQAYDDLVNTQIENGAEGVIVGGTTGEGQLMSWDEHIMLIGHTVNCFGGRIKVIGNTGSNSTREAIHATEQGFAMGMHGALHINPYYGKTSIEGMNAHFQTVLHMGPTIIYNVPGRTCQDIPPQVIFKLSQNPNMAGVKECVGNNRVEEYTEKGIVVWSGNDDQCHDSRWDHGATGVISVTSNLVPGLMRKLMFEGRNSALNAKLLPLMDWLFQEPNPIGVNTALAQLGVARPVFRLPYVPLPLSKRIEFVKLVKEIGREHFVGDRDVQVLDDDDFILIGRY

[3] = biological target: T2, 4-hydroxy-tetrahydrodipicolinate synthase 2, chloroplastic (Arabidopsis thaliana, UniProt Q9FVC8); test: Inhibition of Arabidopsis thaliana DHDPS2; method in brief: as §1
T2 sequence (Q9FVC8 whole entry): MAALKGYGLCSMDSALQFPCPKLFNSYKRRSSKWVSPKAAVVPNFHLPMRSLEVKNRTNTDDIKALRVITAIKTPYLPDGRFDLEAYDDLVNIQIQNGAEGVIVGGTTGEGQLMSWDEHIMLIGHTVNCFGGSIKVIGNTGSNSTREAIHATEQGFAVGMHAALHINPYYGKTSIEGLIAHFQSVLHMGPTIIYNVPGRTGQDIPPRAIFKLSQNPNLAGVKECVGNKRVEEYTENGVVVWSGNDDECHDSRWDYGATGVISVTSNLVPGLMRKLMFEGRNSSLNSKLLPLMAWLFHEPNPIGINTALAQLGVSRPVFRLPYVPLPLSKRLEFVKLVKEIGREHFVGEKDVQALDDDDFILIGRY

COc1ccc(/C=C2\SC(=O)N(CC(=O)O)C2=O)cc1
IC50 [1]: 47 µM
IC50 [2]: 66.2 µM
IC50 [3]: 66 µM

CCOC(=O)C(Br)CCC(Br)C(=O)OCC (stereo unspecified)
IC50 [1]: 77.4 µM

COc1ccc(/C=C2\SC(=O)N(C(CCCC(C(=O)O)N3C(=O)S/C(=C\c4ccc(OC)cc4)C3=O)C(=O)O)C2=O)cc1 (stereo unspecified)
IC50 [1]: 40.6 µM

COc1ccc(/C=C2\SC(=O)N([C@H](CC[C@@H](C(=O)O)N3C(=O)S/C(=C\c4ccc(OC)cc4)C3=O)C(=O)O)C2=O)cc1
IC50 [1]: 42 µM

COc1ccc(/C=C2\SC(=O)N([C@H](C[C@@H](C(=O)O)N3C(=O)S/C(=C\c4ccc(OC)cc4)C3=O)C(=O)O)C2=O)cc1
IC50 [1]: 9.95 µM
IC50 [2]: 35.6 µM
IC50 [3]: 33.9 µM

COc1ccc(/C=C2\SC(=O)N([C@@H](CC[C@@H](C(=O)O)N3C(=O)S/C(=C\c4ccc(OC)cc4)C3=O)C(=O)O)C2=O)cc1 (racemic)
IC50 [1]: 19.7 µM

COc1ccc(/C=C2\SC(=O)N([C@H](C[C@H](C(=O)O)N3C(=O)S/C(=C\c4ccc(OC)cc4)C3=O)C(=O)O)C2=O)cc1 (racemic)
IC50 [1]: 30.4 µM
